# An excerpt weighted towards active compounds, which were near 1.5% of everything screened.
# Hck-Nef inh: inhibitors of Nef-activated human Hck kinase, primary screen, biochemical, Z-Lyte FRET, 384-well, Hck-YEEI. Tyrosine-protein kinase HCK (Homo sapiens), P08631. Recombinant Hck-YEEI plus Nef, Z-Lyte FRET kinase assay. inhibition, % at 20 µM. actives 0.68% (n = 220,000). AID 463187, 2010;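 active = Hck-Nef kinase inhibition above about 50%, limit read from the data; inactive = inhibition below that limit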;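 note: 0% = DMSO with Hck plus Nef and 100% = Hck alone without Nef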
# Target sequence (P08631 whole entry, looked up): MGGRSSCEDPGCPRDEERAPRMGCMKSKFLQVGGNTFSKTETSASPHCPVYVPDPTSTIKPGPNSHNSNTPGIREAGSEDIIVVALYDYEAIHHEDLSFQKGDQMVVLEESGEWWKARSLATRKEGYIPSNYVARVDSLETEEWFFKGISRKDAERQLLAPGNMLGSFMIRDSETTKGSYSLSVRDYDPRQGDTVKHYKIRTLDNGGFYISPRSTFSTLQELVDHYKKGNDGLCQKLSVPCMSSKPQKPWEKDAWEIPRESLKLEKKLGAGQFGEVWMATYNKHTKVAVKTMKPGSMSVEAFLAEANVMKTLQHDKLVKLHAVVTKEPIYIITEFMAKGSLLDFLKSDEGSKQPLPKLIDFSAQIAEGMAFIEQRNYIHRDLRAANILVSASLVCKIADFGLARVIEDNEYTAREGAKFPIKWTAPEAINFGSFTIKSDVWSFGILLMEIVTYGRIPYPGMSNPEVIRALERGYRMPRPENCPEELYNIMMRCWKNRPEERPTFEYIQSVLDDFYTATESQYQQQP
# Runt-CBFb FRET: inhibitors of RUNX1 Runt–CBFb binding, primary screen, biochemical, FRET, Cerulean-Runt, Venus-CBFb, uHTS; Runt-related transcription factor 1 (Homo sapiens) + Core-binding factor subunit beta …; Cerulean-Runt/Venus-CBFb FRET ratio 530/480, 1 h; inhibition, % at 20 µM; actives 0.46% (n = 220,000);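 active = inhibition over about 50% at 20 µM in the single-dose screen, limit read from the data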;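 note: 0% = DMSO wells and 100% = excess unlabeled CBFb competitor control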
#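 Schedule: protein complex preformed 1 h, compound exposure 1 h, room temperature, dark; test system: Cerulean-labeled Runt domain protein; amount: 100 nM per protein; buffer or medium: Tris 50 mM pH 7.5, KCl, K2SO4, 0.01% BSA; read-out: loss of energy transfer signal; detection: FRET fluorescence; controls: 5 µM unlabeled CBFb as full-inhibition high control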
# RanGTP-Impb inh: inhibitors of RanGTP-importin-beta interaction, primary screen, biochemical, FRET, CFP-Ran, YFP-importin-beta, homogeneous | Ran GTPase (GTP-bound) - importin-beta complex | cell-free CFP-Ran/YFP-importin-beta FRET ratio | inhibition, % (test concentration not listed) | actives 1.1% (n = 300,000) | AID 2216, 2009;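 active = more than half of the replicate wells show a fall in the fluorescence ratio signal beyond about 16%, limit read from the data, passing the limit was not always enough; inconclusive = exactly half of the replicate wells pass the set limit; inactive = fewer than half of replicates pass the limit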;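 note: 0% = DMSO wells and 100% = Ran loaded with GDP instead of GTP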
# CaV13 ICDI inh: Disruptors of the CACNA1D IQ motif to Ca2+-dependent inactivation inhibitor domain association, primary screening, Förster resonance energy transfer in intact living …; HEK cells, CFP/YFP FRET ICDI-IQ, plate reader, 10 min; percent FRET-ratio fall versus neutral wells; actives 0.098% (n = 340,000); inhibition, % at 12.3 µM;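 active = mean replicate inhibition of at least 30% and at least 1% of replicates passing that level; inconclusive = only one of the two criteria is met; inactive = neither criterion is met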;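 note: 0% = median of the neutral control wells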
# Runt-SMMHC FRET: inhibitors of RUNX1 Runt–CBFb-SMMHC binding, primary screen, biochemical, FRET, Cerulean-Runt, Venus-CBFb-SMMHC, uHTS | Runt-related transcription factor 1 (Homo sapiens) + Core-binding factor subunit beta … | Cerulean-Runt/Venus-CBFb-SMMHC FRET ratio 530/480, 1 h | inhibition, % at 20 µM | actives 0.74% (n = 220,000) | AID 1434, 2008;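 active = mean inhibition across duplicate retests at 20 µM reaching about 50%, limit read from the data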;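 note: 0% = DMSO wells and 100% = wells with excess untagged CBFb-SMMHC; inhibitors lower the FRET ratio by blocking Runt binding to CBFb-SMMHC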
# Hck Nef conf: retest of Hck:Nef kinase inhibitor hits, confirmation, biochemical, Z-Lyte FRET, 384-well, p-Tyr peptide counterscreen | shares compounds with Hck-Nef inh | Recombinant Hck-YEEI:Nef, Z-Lyte FRET kinase assay | calls only at 10 µM | actives 28% (n = 1,300);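 active = average inhibition of at least 50%, with Z-scores no higher than 3 in both the phospho-tyrosine peptide and fluorescence counterscreens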
# The depositor's hits bear a star; i = inactive; ? = inconclusive; / = not tested or not shown; + = active, no number.
SMILES,Hck-Nef inh,Runt-CBFb FRET,RanGTP-Impb inh,CaV13 ICDI inh,Runt-SMMHC FRET,Hck Nef conf
CCOc1cc(/C=C(\C#N)C(=O)Nc2ccccn2)ccc1O,/,/,1,-4,/,/
O=Cc1c(N2CCCCC2)nc2ccccn2c1=O,20,1,-3,-1,-4,/
CCOc1ccc(C(=O)Nc2ccc(-c3nc4ccccc4[nH]3)cc2)cc1[N+](=O)[O-],78*,-2,3,-6,-6,+
COc1ccccc1CNc1ncnc2cc(OC)c(OC)cc12,47,0,3,-5,3,/
CC(=O)N=c1c(C#N)cc2c(=O)n3cccc(C)c3nc2n1Cc1ccco1,165*,10,80*,-14,88*,i
COc1ccc(NC(=O)/C(C#N)=C\c2ccc(OCc3ccc(C(=O)O)cc3)c(OC)c2)cc1,70*,-3,-5,3,0,i
O=S(=O)(c1ccccc1)C1CON(Cc2ccccc2)C1c1ccccc1 (stereo unspecified),0,-8,3,-2,2,/
CCCN1CC=C2C(C#N)=C(N)C(C#N)(C#N)C(c3cccc(OC)c3OC)C2C1 (stereo unspecified),23,94*,104*,/,78*,/
COCc1cc(C)nc(N/N=C/c2ccc(-c3ccc(Cl)cc3[N+](=O)[O-])o2)c1C#N,171*,4,-7,-4,-8,+
Cn1c(=N)c(S(=O)(=O)c2ccccc2)cc2c(=O)n3ccccc3nc21,17,47,/,34*,62*,/
CCOC(=O)C1(Cc2cccc(OC)c2)CCN(Cc2ccccc2)CC1,-8,0,?,-5,-4,/
CC(=O)c1nn(-c2ccccc2)cc1C(=O)c1cccc(Br)c1,-2,-4,2,-3,-1,/
Cc1cc(OCc2cc(C(=O)N(C)Cc3ccccn3)no2)cc(C)c1Cl,/,/,6,-5,/,/
Cc1ccc(/C=C2\SC(=S)N(/N=C/c3cc([N+](=O)[O-])ccc3O)C2=O)o1,142*,-7,7,/,-18,+
O=C(NC1CCCCCC1)c1cc2c(=O)n3ccccc3nc2s1,/,/,?,-3,/,/
O=C(Cn1c(O)c(/C=C2\C=Nc3ccc(Br)cc32)sc1=O)N1CCCC1,76*,-14,0,-4,-19,i
CC1=Nc2ccccc2/C1=C/c1sc(=O)n(CC(=O)N2CCCC2)c1O,0,-1,3,/,4,/
CCc1nc(SCC(=O)O)c(C#N)cc1C,1,-1,2,-9,-6,/
O=C(c1cnn(C(=O)COc2ccccc2F)c1)c1cc(F)ccc1O,75*,4,4,-15,-1,+
CC(=O)NC(=S)Nc1ccccc1N1CCN(C(=O)c2ccccc2)CC1,13,-1,0,-4,1,/
CCOC(=O)C1(Cc2cccc(OC)c2)CCN(Cc2cccc(OC)c2OC)CC1,7,0,12,2,3,/
CC(C)OCCCn1c(=N)c(S(=O)(=O)c2ccccc2)cc2c(=O)n3ccccc3nc21,/,/,-3,22,/,/
CN(c1ccc(OCC(=O)N2CCC(C(N)=O)CC2)cc1)S(=O)(=O)c1cccs1,5,-1,?,-5,2,/
CCc1ccc(/C=N/Nc2ncnc3nc[nH]c23)cc1,95*,1,1,-3,2,+
CCOc1ccc(NS(=O)(=O)c2ccc(C(=O)N(CC)CC(=O)NCc3cccs3)cc2)cc1,/,/,1,/,/,/
SMILES,Hck-Nef inh,Runt-CBFb FRET,RanGTP-Impb inh,CaV13 ICDI inh,Runt-SMMHC FRET,Hck Nef conf
CCN1C(=O)/C(=C\c2cn(-c3ccccc3)nc2-c2cccnc2)SC1=S,60*,-4,6,-2,-16,i
COc1ccc(NC(=O)c2cc(C3CCCCN3C(=O)c3ccccc3)on2)c(C)c1 (stereo unspecified),/,/,/,-7,/,/
O=[N+]([O-])c1ccc(-c2nn(-c3ccccc3)cc2/C=N/n2c(-c3ccncc3)n[nH]c2=S)cc1,54*,11,4,13,2,i
Cc1csc(NC(=O)c2cc3c(s2)-c2ccccc2OC3)n1,28,2,49*,-6,-12,/
O=Cc1cn(-c2ccccc2)nc1-c1cc2c(ccc3ccccc32)oc1=O,24,-41,/,/,20,/
CC(C)CCNC(=O)C1CC(c2ccc(C(F)(F)F)cc2)=NO1 (stereo unspecified),22,0,2,-5,0,/
O=C(O)c1ccc(S(=O)(=O)N2CCCCCC2)cc1,2,3,2,-5,-1,/
COc1ccc(C(=O)Nc2ccccc2-c2nnn(CC(=O)Nc3ccc4c(c3)OCCO4)n2)cc1,60*,-2,0,-7,0,i
Nc1ccc2c3c(cccc13)C(=O)N(c1ccccc1)C2=O,0,-307,-14,-111,-30,/
COc1cc(-c2cc(=O)c3c(O)c(OC)c(OC)cc3o2)cc(OC)c1O,98*,-1,1,/,-2,+
Cc1ccc(Nc2nc(=O)c3cc([N+](=O)[O-])ccc3s2)cc1,57*,2,6,-16,-2,i
Cc1c2c(=O)n(-c3nc4ccccc4s3)nc-2cc(O)n1Cc1ccccc1,84*,-4,/,/,-36,i
Cc1ccc(N(C(C)C(=O)N2CCN(Cc3ccccc3)CC2)S(C)(=O)=O)cc1 (stereo unspecified),/,/,-4,-5,/,/
CC1CCN(Cc2cc(=O)oc3cc4c(cc23)CCCC4)CC1,25,-2,?,-5,0,/
CCN(CC)c1ccc(/C=C(\C#N)c2ccccn2)cc1,29,-21,45*,/,-45,/
CC(/C=N/n1c(COc2ccccc2)n[nH]c1=S)=C\c1ccco1,50*,15,4,-2,8,i
Oc1ccc(/C=N/Nc2nc(N3CCCC3)nc(N3CCCC3)n2)cc1O,22,5,-4,-4,-1,/
CCC(C(=O)NCc1ccccc1)n1c(-c2cccs2)nc2ccccc21 (stereo unspecified),/,/,/,-9,/,/
COc1ccc(-c2ccc(/C=N/NC(=O)Cc3nnc(N)s3)o2)cc1Cl,79*,8,2,-5,-2,i

# Source: PubChem BioAssay
